Source: paper PMC3329623 (The Biochemical journal, 2009)
Like-named read-outs stand apart in the source and are kept apart here. Bridge positions count the residues as written; N and C are the ends. Ends that are not written are not given here.

Legend:
[1] = biological target: zfα5(huW1-4)β1-1 blade swap integrin (human | zebrafish) (UniProt P08648); experiment: ELISA
[2] = tested on: zfα5β1-1, zfα5β1-2 and zfα5huβ1; experiment: inhibition of 70K binding to zebrafish α5 integrins; conditions: specificity control / antagonist test; 1 mM Mn2+
Summary of the method: (§1)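 Receptors were Fc-fused α5β1 headpiece integrins expressed transiently in CHO-L761h cells and captured from supernatant on goat anti-human Fc. Binding of the biotinylated fibronectin fragment (2–3 nM) was run with 1 mM Mn2+ at room temperature. Peptide inhibitor was tested at 0.1–100 μg/ml and small-molecule inhibitor at 0.1–300 nM, both serially diluted. BSA-well background was subtracted; four replicate wells; at least three experiments.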

[3] = tested on: huα5β1-1, huα5β1-2 and huα5huβ1; experiment: inhibition of 50K binding to human α5 integrins; design: species or system human α5 / zebrafish or human β1; conditions: 1 mM Mn2+
Summary of the method: as §1

[4] = tested on: huα5β1-1; experiment: inhibition of 50K binding to huα5β1-1; design: species or system human α5 / zebrafish β1-1; conditions: control experiments
[5] = biological target: triple loop swap zfα5β1-1 integrin (KEDTPH to EKEPL, RGRK to SWAA and RKEIRF to ASSIY) (zebrafish); experiment: ELISA
[6] = biological target: zebrafish α5β1-1-Fc recombinant soluble integrin (zebrafish); experiment: ELISA
[7] = biological target: zfα5(ASSIY)β1-1 loop swap integrin (D4-A4 loop RKEIRF to ASSIY) (zebrafish); experiment: ELISA
[8] = biological target: zfα5(EPEK)β1-1 loop swap integrin (B2-C2 loop KEDTPH to EKEPL) (zebrafish); experiment: ELISA
[9] = biological target: zfα5(SWAA)β1-1 loop swap integrin (D3-A3 loop RGRK to SWAA) (zebrafish); experiment: ELISA
[10] = biological target: zfα5β1-1(D225A) (zebrafish); experiment: ELISA
[11] = biological target: zfα5β1-1(L206A) (zebrafish); experiment: ELISA
[12] = biological target: zfα5β1-1(Y204A) (zebrafish); experiment: ELISA
[13] = tested on: α5β1; conditions: cited from earlier work; for affinity for α5β1: phage display peptides
[14] = tested on: human α5 with Tyr-208 (equivalent of Tyr-204) mutated to alanine; conditions: cited from earlier work
[15] = tested on: human α5 with Ile-210 (equivalent of Leu-206) mutated to alanine; conditions: cited from earlier work
[16] = biological target: T1, zfα5(SWAA)β1-1 (Danio rerio, UniProt A0ACM8Q6M2+Q3YAA1, R184S/G185W/R186A/K187A/S520N); experiment: Solid-phase inhibition of biotinylated 70K zebrafish fibronectin-1 fragment; type: biochemical; conditions: read-out: Apparent KI values (nM), JSM6427, 70K; SD, n = 3
Summary of the method: (§2)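 Fc-fused soluble integrin (full α5 ectodomain plus β1 headpiece: PSI, hybrid, βI) from CHO-L761h supernatants 6 days after transient co-transfection, captured on anti-human Fc. Biotinylated fibronectin fragment (E. coli-made human 3Fn6-10 or FLAG-purified zebrafish 70K from 293-EBNA cells) at 2–3 nM, 1 mM Mn2+, room temperature. Inhibitor 0.1–300 nM, serially diluted. Four replicate wells, BSA background subtracted. Curves fitted by simulated annealing. KI = IC50/(1+[ligand]/KD).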

[17] = biological target: Triple swap (Danio rerio, UniProt A0ACM8Q6M2+Q3YAA1, K151E/E152K/D153E/DEL154/H156L/R184S/G185W/R186A/K187A/R250A/K251S/E252S/DEL254/F255Y/S520N); experiment: as above; type: biochemical; conditions: read-out: Apparent KI values (nM), JSM6427, 70K; SD, n = 3
Summary of the method: as §2

[18] = biological target: huα5β1-1 (UniProt P08648+Q3YAA1); experiment: Solid-phase inhibition of biotinylated 50K human fibronectin fragment; type: biochemical; conditions: read-out: Apparent KI values (nM), JSM6427, 50K; SD, n = 3
Summary of the method: as §2

[19] = biological target: T1, zfα5(SWAA)β1-1; type: biochemical; conditions: read-out: apparent KI values for JSM6427 (Figure 6 legend); SD, n = 3
Summary of the method: as §2

[20] = biological target: zfα5(SGAA)β1-1 (Danio rerio, UniProt A0ACM8Q6M2+Q3YAA1, R184S/R186A/K187A/S520N); type: biochemical; conditions: read-out: apparent KI values for JSM6427 (Figure 6 legend); SD, n = 3
Summary of the method: as §2

[21] = biological target: human α5 / zebrafish β1-1-Fc recombinant soluble integrin (human | zebrafish, UniProt P08648;Q3YAA1); experiment: ELISA
[22] = biological target: triple loop swap zfα5β1-1 integrin (KEDTPH to EKEPL, RGRK to SWAA and RKEIRF to ASSIY) (zebrafish); experiment: ELISA; remark: listed apart in the source
[23] = biological target: zfα5(SWAA)β1-1 loop swap integrin (D3-A3 loop RGRK to SWAA) (zebrafish); experiment: ELISA; remark: listed apart in the source
[24] = biological target: zfα5(huW1-4)β1-1 blade swap integrin (human | zebrafish) (UniProt P08648); experiment: ELISA; remark: listed apart in the source

With “50 kDa cell binding domain of human fibronectin (3Fn6-10) (domain or fragment)” as the molecule, how does the Kd [1] read?
Its Kd is 1.3 nM.

With `O=C(O)CN(CCN(CC(=O)O)CC(=O)O)CC(=O)O` [EDTA] as the molecule, how does the “inhibition of 70K binding to zebrafish α5 integrins” value [2] read?
Its value is “could be inhibited”.

What about the “inhibition of 50K binding to human α5 integrins” value [3] of the same molecule?
Its value is “fully inhibited”.

With “GACRRETADACGA (disulfide 3-11 (inferred))” as the molecule, how does the “inhibition of 50K binding to huα5β1-1” value [4] read?
The value was “ineffective”.

With “70 kDa cell binding fragment of zebrafish fibronectin-1 (3Fn6-10 including the EIIIB domain) (domain or fragment)” as the molecule, how does the Kd [5] read?
Its Kd is 5.8 nM.

And the fold higher affinity than for zfα5β1-2 [6]?
The fold higher affinity than for zfα5β1-2 was 3 fold.

And the Kd [7]?
The Kd was 8.3 nM.

And the Kd [8]?
Its Kd is 4.6 nM.

And the Kd [9]?
The Kd was 1.7 nM.

What about the Kd [1] of the same molecule?
Its Kd is 14 nM.

And the Kd [10]?
The Kd was 42 nM.

And the Kd [11]?
The Kd was 106 nM.

And the Kd [12]?
Its Kd is 79 nM.

For “CRGDGFC (disulfide 1-7 (inferred)) [CRGDGFC]”, which “affinity for α5β1” value [13] is on record?
Its value is “high affinity”.

What does the source list for fibronectin?
reduction of affinity of fibronectin binding, human α5 Tyr mutated to alanine [14]: 5 fold; reduction of affinity of fibronectin binding, human α5 Ile mutated to alanine [15]: 200 fold

What does the source list for “GCRGDSPCG (disulfide 2-8 (inferred)) [cyclic RGD peptide]”?
inhibition of 70K binding to zebrafish α5 integrins [2]: could be inhibited; inhibition of 50K binding to human α5 integrins [3]: fully inhibited

Which “affinity for α5β1” value [13] does the source give for “CRGDGWC (disulfide 1-7 (inferred)) [CRGDGWC]” here?
Its value is “high affinity”.

Which Ki [16] does the source give for JSM6427 here?
Its Ki is 7.2 ± 2.4 nM.

What about the Ki [17] of the same molecule?
The Ki was 1.21 ± 0.04 nM.

And the Ki [18]?
The Ki was 0.65 ± 0.15 nM.

What about the Ki [19] of the same molecule?
The Ki was 4.2 nM.

And the Ki [20]?
Its Ki is 25 nM.

Which “specificity/selectivity for human α5β1” value ([13]; Trp-157 in the D3-A3 loop involved) does the source give for RGDGW here?
Its value is “human α5β1-specific and α5β1-selective”.

B1: cyclic peptide GACRRETAWACGA (peptide)
peptide: GACRRETAWACGA
modifications: disulfide 3-11 (inferred)
For B1, which Ki [21] is on record?
Its Ki is 47 nM.

B2: cyclic peptide … (peptide)
peptide: GACRRETAWACGA
modifications: disulfide 3-11 (inferred)
Which Ki [22] does the source give for B2 here?
Its Ki is 76 nM.

And the Ki [23]?
The Ki was 126 nM.

What about the Ki [24] of the same molecule?
Its Ki is 31 nM.
